Experimental data published in ChEMBL document CHEMBL1147681, “Identification of a terphenyl derivative that blocks the cell cycle in the G0-G1 phase and induces differentiation in leukemia cells” (J Med Chem, 2006).
Active and inactive are the calls of the source. The rule behind the calls is not given here.

How the values were obtained:
HL-60 [1] = assay: Antiproliferative activity against human HL60 cell line; type: functional, cell-based
Summary of the method: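 Cell growth inhibition measured by counting cells with an automatic cell counter in sensitive HL60, MDR HL60R and Bcr-Abl-expressing K562 cells. IC50 is the concentration inhibiting 50% of cell growth.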

HL-60 [2] = assay: Proapoptotic activity against human HL60 cell line; type: functional, cell-based
Summary of the method: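 Apoptosis assessed by morphological assay and annexin V test. AC50 is the concentration inducing apoptosis in 50% of cells.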

HL-60 [3] = assay: Induction of differentiation of human HL60 cells at 10 uM measured as expression of monocytic marker CD14 after 4 days; type: functional
Summary of the method: (§1)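 HL60 cells exposed to 10 µM compound; CD14 (monocytic), CD11b and CD11c (granulocytic) surface expression measured by flow cytometry, as percentage of positive cells versus untreated control. Read-out given as 72 h in text, 4 days in table.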

HL-60 [4] = assay: Induction of differentiation of human HL60 cells at 10 uM measured as expression of granulocytic marker CD11b after 4 days; type: functional; summary of the method: as §1
HL-60 [5] = assay: Induction of differentiation of human HL60 cells at 10 uM measured as expression of granulocytic marker CD11c after 4 days; type: functional; summary of the method: as §1
HL-60 [6] = assay: Cell cycle arrest in human HL60 cells by accumulation at G2/M phase at 20 uM; type: functional, cell-based
Summary of the method: (§2)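 HL60 cells were stained with propidium iodide and analysed by flow cytometry for sub-G0-G1, G0-G1, S and G2-M peaks against untreated control. Exposures were 50 µM for 8 h or 24 h, 10 µM for 96 h, and 20 or 30 µM for 24 h.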

HL-60 [7] = assay: Cell cycle arrest in human HL60 cells by accumulation at G2/M phase at 10 uM; type: functional, cell-based
Summary of the method: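 HL60 cells exposed for 24 h at 10 µM, stained with propidium iodide, and analysed by flow cytometry for DNA content. Sub-G0-G1 (apoptotic), G0-G1, S and G2-M peaks compared with untreated HL60 cells.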

HL-60 [8] = assay: Cell cycle arrest in human HL60 cells by accumulation at G0/G1 phase at 50 uM after 8 hrs; type: functional, cell-based; summary of the method: as §2
HL-60 [9] = assay: Cell cycle arrest in human HL60 cells by accumulation at G0/G1 phase at 10 uM after 96 hrs; type: functional, cell-based; summary of the method: as §2
HL-60 [10] = assay: Cell cycle arrest in human HL60 cells by accumulation at S phase at 30 uM; type: functional, cell-based; summary of the method: as §2

Structure (SMILES)	IC50 (HL-60 [1])	AC50 (HL-60 [2])	also measured
COc1cc(OC)cc(-c2cccc(-c3ccc(O)cc3)c2)c1	4.8 µM	23 µM	
COc1ccc(-c2cccc(-c3cc(OC)cc(OC)c3)c2)cc1	50 µM	> 100 µM	
Oc1cc(O)cc(-c2ccc3cc(O)ccc3c2)c1	28 µM	48 µM	
COc1cc(/C=C/c2ccccc2O)cc(OC)c1	9 µM	35 µM	
CCOc1cc(/C=C/c2cc(OC)cc(OC)c2)ccc1O	11 µM	18 µM	
COc1ccc(-c2ccc(-c3cc(OC)cc(OC)c3)cc2)cc1	75 µM	> 100 µM	
COc1cc(/C=C/c2cc(Cl)ccc2O)cc(OC)c1	14 µM	29 µM	
Oc1ccc(/C=C/c2cc(O)cc(O)c2)cc1 [RESVERATROL]			Activity (HL-60 [3]): 23%; Activity (HL-60 [4]): 24%; Activity (HL-60 [5]): 22%
COc1cc(OC)cc(-c2ccccc2-c2ccc(O)cc2)c1	5 µM	10 µM	
COc1cc(OC)cc(-c2ccc3cc(O)ccc3c2)c1	10 µM	19 µM	
COc1cc(OC)cc(-c2ccc3cc(OC)ccc3c2)c1	76 µM	91 µM	
Oc1ccc(-c2ccccc2-c2cc(O)cc(O)c2)cc1	3.5 µM	9 µM	Activity (HL-60 [6]): Active
COc1cc(/C=C/c2cccc(O)c2)cc(OC)c1	23 µM	58 µM	
COc1cc(/C=C/c2cc(OC)c(O)c(OC)c2)cc(OC)c1	20 µM	79 µM	
COc1cc(/C=C/c2ccc(O)cc2)cc(OC)c1 [PTEROSTILBENE]		75 µM	
Oc1ccc(-c2cccc(-c3cc(O)cc(O)c3)c2)cc1	27 µM	63 µM	
COc1cc(/C=C/c2cc(C(C)(C)C)c(O)c(C(C)(C)C)c2)cc(OC)c1	84 µM	> 100 µM	
COc1ccc(-c2ccccc2-c2cc(OC)cc(OC)c2)cc1	7 µM	15 µM	
COc1ccc(/C=C/c2cc(OC)cc(OC)c2)cc1 [TRISMETHOXYRESVERATROL]	2.5 µM	4 µM	Activity (HL-60 [7]): Active
COc1cc(OC)cc(-c2ccc(-c3ccc(O)cc3)cc2)c1	2.5 µM	30 µM	
Oc1ccc(-c2ccc(-c3cc(O)cc(O)c3)cc2)cc1	7 µM	25 µM	Activity (HL-60 [8]): Active; Activity (HL-60 [9]): Active; Activity (HL-60 [3]): 58%; Activity (HL-60 [4]): 62%; Activity (HL-60 [5]): 60%
COc1cc(/C=C/c2cccc(OC)c2O)cc(OC)c1	3.5 µM	15 µM	Activity (HL-60 [10]): Active
